Experimental data of several laboratories.
Protocols differ between the studies behind these lines.
Cell line: PC-3
Observed: cell growth or viability

Cc1ccc(-c2cc(-c3ccc(N(C)C)cc3)c3c(=O)n(C)c(=O)n(C)c3n2)cc1  IC50 (MTT; 48 h): 21.5 µM
CCOc1ccc2c(C)c(CC)c(=O)oc2c1C  viability (MTT; 500 µg/mL): 7.6%
Cc1nc(Nc2ccc3c(c2)/C(=C/c2ccccc2C)C(=O)N3C)c2ccccc2n1  IC50 (MTT): 15.9 µM
Cc1c(Cc2ccccc2)c(=O)oc2c(C)c(OCC(=O)NN=Cc3ccccc3)ccc12  viability (MTT; 62.5 µg/mL): 26.3%
CCCOc1nc(-c2cccc(O)c2)cc(-c2cc3cc(OC)ccc3nc2N2CCOCC2)c1C#N  IC50 (MTT; 72 h): 0.0639 µM
CCc1c(C)c2ccc(OCC(=O)NNC(=S)Nc3ccccc3)c(C)c2oc1=O  viability (MTT; 1000 µg/mL): 2.47%
COc1ccc(-c2cc(-c3ccccc3Cl)c3c(=O)[nH]c(=O)[nH]c3n2)cc1  IC50 (MTT; 48 h): 28.4 µM
COc1cc2ncnc(Nc3ccc4c(c3)/C(=C/c3ccccc3)C(=O)N4)c2cc1OC  IC50 (MTT): 4.17 µM
CCCOc1ccc2c(C)c(CC)c(=O)oc2c1C  viability (MTT; 125 µg/mL): 56.8%
Cc1nc(Nc2ccc3c(c2)/C(=C/c2ccccc2)C(=O)N3C)c2ccccc2n1  IC50 (MTT): 18.7 µM
C=CC(=O)c1cccnc1Nc1cc(C(F)(F)F)ccc1OC  GI50 (SRB; 48 h): 5.58 µM
COc1ccc(-c2cc(-c3cccc(Br)c3)c3c(=O)n(C)c(=O)n(C)c3n2)cc1  IC50 (MTT; 48 h): 18.4 µM
Cc1c(Cc2ccccc2)c(=O)oc2c(C)c(OCC(=O)NN=Cc3ccc([N+](=O)[O-])cc3)ccc12  viability (MTT; 31.25 µg/mL): 31.3%
Cc1nc(Nc2ccc3c(c2)/C(=C/c2ccccc2)C(=O)N3Cc2ccccc2)c2ccccc2n1  IC50 (MTT): > 50 µM
Cc1ccc(-c2cc(-c3ccc(N(C)C)cc3)c3c(=O)[nH]c(=O)[nH]c3n2)cc1  IC50 (MTT; 48 h): 17.4 µM
Cc1nc(Nc2ccc3c(c2)/C(=C/c2ccccc2Cl)C(=O)N3)c2ccccc2n1  IC50 (MTT): 2.45 µM
COc1ccc(-c2cc(-c3cccc(Br)c3)c3c(=O)[nH]c(=O)[nH]c3n2)cc1  IC50 (MTT; 48 h): 18.5 µM
Cc1c(Cc2ccccc2)c(=O)oc2c(C)c(OCC(=O)NN=Cc3ccc(Cl)cc3)ccc12  viability (MTT; 500 µg/mL): 5.27%
COc1ccc(-c2cc(-c3c(OC)cccc3OC)c3c(=O)[nH]c(=O)[nH]c3n2)cc1  IC50 (MTT; 48 h): 41.5 µM
Cc1nc(N(Cc2ccccc2)c2ccc3c(c2)/C(=C/c2ccccc2)C(=O)N3Cc2ccccc2)c2ccccc2n1 (mixture of isomers)  IC50 (MTT): 0.56 µM
Cc1ccc(-c2cc(-c3ccc(Cl)c(F)c3)c3c(=O)n(C)c(=O)n(C)c3n2)cc1  IC50 (MTT; 48 h): 41.5 µM
CCc1c(C)c2ccc(OCc3nnc(S)n3N)c(C)c2oc1=O  viability (MTT; 31.25 µg/mL): 58.5%
COc1ccc(-c2cc(-c3ccc(N(C)C)cc3)c3c(=O)n(C)c(=O)n(C)c3n2)cc1  IC50 (MTT; 48 h): 5.18 µM
CCc1c(C)c2ccc(OCC(=O)NN=Cc3ccc([N+](=O)[O-])cc3)cc2oc1=O  viability (MTT; 31.25 µg/mL): 22.2%
O=C(O)c1ccccc1Nc1cccc(C(F)(F)F)c1  GI50 (SRB; 48 h): > 30 µM
